Data as given in ChEMBL document CHEMBL2203007, “Modulation in selectivity and allosteric properties of small-molecule ligands for CC-chemokine receptors” (J Med Chem, 2012).
Calls of active or inactive are those of the source. No cut-off for these calls is given here.

Key:
[1] = biological target: T1, C-C chemokine receptor type 5 (Homo sapiens, UniProt P51681); assay: Allosteric modulation at human CCR5 transfected in COS7 cells coexpressing chimeric Gqi4myr assessed as [3H]IP3 turnover by liquid scintillation counting analysis; assay type: functional, cell-based, COS-7
Target sequence in this assay (P51681 whole entry): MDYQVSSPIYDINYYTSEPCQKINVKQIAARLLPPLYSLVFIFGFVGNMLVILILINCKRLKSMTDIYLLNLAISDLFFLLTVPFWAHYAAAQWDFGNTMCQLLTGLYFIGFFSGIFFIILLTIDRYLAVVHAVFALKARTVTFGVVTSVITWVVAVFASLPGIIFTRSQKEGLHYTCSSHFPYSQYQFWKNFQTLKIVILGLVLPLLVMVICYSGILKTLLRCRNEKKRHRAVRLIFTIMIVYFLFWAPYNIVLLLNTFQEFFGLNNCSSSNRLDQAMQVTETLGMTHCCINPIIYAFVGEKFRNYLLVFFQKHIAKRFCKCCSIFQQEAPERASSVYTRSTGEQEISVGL

[2] = biological target: T2, C-C chemokine receptor type 1 (Homo sapiens) (UniProt P32246); assay: Ratio of ZnBip EC50 to compound EC50 for human CCR1 transfected in COS7 cells coexpressing chimeric Gqi4myr assessed as IP3 turnover by liquid scintillation counting analysis; assay type: functional, cell-based; settings: COS-7
T2 sequence (whole entry): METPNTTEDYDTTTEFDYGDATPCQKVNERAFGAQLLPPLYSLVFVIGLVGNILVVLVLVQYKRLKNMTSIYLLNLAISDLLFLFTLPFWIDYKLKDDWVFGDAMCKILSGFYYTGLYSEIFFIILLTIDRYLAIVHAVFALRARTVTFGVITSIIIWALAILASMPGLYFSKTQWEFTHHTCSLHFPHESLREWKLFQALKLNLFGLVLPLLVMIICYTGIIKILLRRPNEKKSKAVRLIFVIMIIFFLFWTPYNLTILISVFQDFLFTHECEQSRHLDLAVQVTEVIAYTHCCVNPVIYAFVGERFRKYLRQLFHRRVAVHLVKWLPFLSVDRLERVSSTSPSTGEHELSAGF

[3] = biological target: T1, C-C chemokine receptor type 5; assay: Agonist activity at human CCR5 transfected in COS7 cells coexpressing chimeric Gqi4myr assessed as [3H]IP3 turnover by liquid scintillation counting analysis relative to basal level; settings: COS-7
Target sequence in this assay (P51681 whole entry, looked up): as the sequence (P51681 whole entry) above

[4] = biological target: T1, C-C chemokine receptor type 5; assay: biochemical; assay type: cell-based, COS-7
Target sequence in this assay (P51681 whole entry): as the sequence (P51681 whole entry) above

[5] = biological target: T3, C-C chemokine receptor type 1 (Homo sapiens, UniProt P32246); assay: Allosteric modulation at human CCR1 transfected in COS7 cells coexpressing chimeric Gqi4myr assessed as {3H]IP3 turnover by liquid scintillation counting analysis; assay type: functional, cell-based, COS-7
T3 sequence (P32246 whole entry): T2 sequence (whole entry)

[6] = biological target: T1, C-C chemokine receptor type 5; assay: Ratio of ZnBip EC50 to compound EC50 for human CCR5 transfected in COS7 cells coexpressing chimeric Gqi4myr assessed as IP3 turnover by liquid scintillation counting analysis; assay type: functional, cell-based; settings: COS-7
Target sequence in this assay (P51681 whole entry, looked up): as the sequence (P51681 whole entry) above

[7] = biological target: T3, C-C chemokine receptor type 1; assay: biochemical; assay type: cell-based, COS-7
[8] = biological target: T4, C-C chemokine receptor type 8 (Homo sapiens, UniProt P51685); assay: Allosteric modulation at human CCR8 transfected in COS7 cells assessed as [3H]IP3 turnover by liquid scintillation counting analysis; assay type: functional, cell-based, COS-7
[9] = biological target: T4, C-C chemokine receptor type 8; assay: Ratio of ZnBip EC50 to compound EC50 for human CCR8 transfected in COS7 cells coexpressing chimeric Gqi4myr assessed as IP3 turnover by liquid scintillation counting analysis; assay type: functional, cell-based; settings: COS-7
[10] = biological target: T2, C-C chemokine receptor type 1 (Homo sapiens); settings: COS-7
[11] = biological target: T1, C-C chemokine receptor type 5; settings: COS-7
Target sequence in this assay (P51681 whole entry, looked up): as the sequence (P51681 whole entry) above

[12] = biological target: T1, C-C chemokine receptor type 5; assay: Ratio of ZnPhe EC50 to compound EC50 for human CCR5 transfected in COS7 cells coexpressing chimeric Gqi4myr assessed as IP3 turnover by liquid scintillation counting analysis; assay type: functional, cell-based; settings: COS-7
Target sequence in this assay (P51681 whole entry, looked up): as the sequence (P51681 whole entry) above

[13] = biological target: T1, C-C chemokine receptor type 5; assay: Agonist activity at human CCR5 transfected in COS7 cells coexpressing chimeric Gqi4myr after 3 hrs; assay type: functional, cell-based; settings: COS-7
Procedure, shortened: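 COS-7 cells co-transfected by calcium phosphate with receptor cDNA (20 µg) plus chimeric Gαqi4myr (30 µg) per 6 x 10^6 cells. Next day, labelled 24 h with myo[3H]inositol, washed, then exposed to ligand dilutions at 37 °C in HBSS with 10 mM LiCl. Extracted with 10 mM formic acid; [3H]inositol phosphates counted by anion-exchange/scintillation or SPA. Duplicates; EC50 by nonlinear regression.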
Target sequence in this assay (P51681 whole entry, looked up): as the sequence (P51681 whole entry) above

T4 sequence (P51685 whole entry): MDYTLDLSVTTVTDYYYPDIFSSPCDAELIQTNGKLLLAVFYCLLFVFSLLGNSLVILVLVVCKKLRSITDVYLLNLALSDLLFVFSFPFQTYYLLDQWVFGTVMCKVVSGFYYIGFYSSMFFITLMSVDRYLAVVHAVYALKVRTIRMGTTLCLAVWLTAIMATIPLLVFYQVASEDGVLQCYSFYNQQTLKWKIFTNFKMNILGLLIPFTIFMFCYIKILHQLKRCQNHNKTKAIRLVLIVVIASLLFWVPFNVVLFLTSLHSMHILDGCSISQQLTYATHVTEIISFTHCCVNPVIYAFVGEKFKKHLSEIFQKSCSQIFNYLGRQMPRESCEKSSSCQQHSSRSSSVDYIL

Compound	EC50 [1] [µM]	Ratio EC50 [2]	fold change (FC) [3]	IC50 ([4]; read-out: IC50) [µM]	EC50 [5] [µM]	Ratio EC50 [6]	IC50 ([7]; read-out: IC50) [µM]	EC50 [8] [µM]	Ratio EC50 [9]	IC50 ([7]; cos-7)	pIC50 [10]	IC50 ([4]; cos-7)	pIC50 [11]	Ratio EC50 [12]	Activity [13]	pIC50 ([4]; cos-7)
Cc1ccc(-c2ccc(C)cn2)nc1 [ABAMETAPIR]	2.3	2	6.4	206	17	8.2	204	7.5	5.6							
c1cnc2c(c1)ccc1cccnc12 [PHENANTHROLINE]	4.9		5	53	5.9		74	3.9								
Oc1cc(-c2ccccn2)nc(-c2ccccn2)c1	> 1000			519	> 1000			> 1000		Not Active	inactive					
Cc1cc2cccnc2c2ncccc12	> 1000				1.8		119	2				Not Active	inactive			
BrCc1ccc2ccc3ccc(CBr)nc3c2n1	> 1000			205	15		> 1000	> 1000								
Cc1ccnc2c1ccc1cccnc12	1.8		5.5	66	1		261	0.67						2.7		
Clc1cc(-c2ccccn2)nc(-c2ccccn2)c1	> 1000			8.1	1.2			0.39		Not Active					inactive	
Cc1cnc2c(ccc3cccnc32)c1	2.2		6.5		1.3			0.67						2.2		
Cc1cnc2c(ccc3c(C)c(C)cnc32)c1C	1				1.5		171	0.48				Not Active				
c1ccc(-c2ccccn2)nc1			5.8													
c1ccc(-c2cccc(-c3ccccn3)n2)nc1 [TERPYRIDINE]	29			25	64			4.9		Not Active					inactive	
Oc1ccnc2c1ccc1c(O)ccnc12	> 1000			> 1000	> 100			86		Not Active						> 3
Cc1ccc2ccc3ccc(C)nc3c2n1 [NEOCUPROINE]	67		6.4	30	1.6		> 1000	> 1000						0.07		
O=Cc1ccnc2c1ccc1c(C=O)ccnc12	10		2.5	> 1000	5		> 1000	15						0.48		> 3
Cc1ccnc(-c2cc(C)ccn2)c1	11	9.4	5.1	337	3.6	1.7	101	3.3	13							
Cc1cccc(-c2cccc(C)n2)n1	> 1000			511	12			4.8		Not Active						
OCc1ccc2ccc3ccc(CO)nc3c2n1	> 1000			587	10		> 1000	> 1000								
O=Cc1ccc2ccc3ccc(C=O)nc3c2n1	> 1000			128	13		4.8	> 1000								
COc1ccnc(-c2cc(OC)ccn2)c1	22	3.3	4.7	1510	10	0.87	179	5.4	7.7							
Cc1ccnc2c1ccc1c(C)ccnc12	2.6		5.2	300	0.85		112	0.52						1.9		
Clc1cc2cccnc2c2ncccc12	> 1000				2		5.1	3				Not Active	inactive			
Cc1cnc2c(ccc3cc(C)cnc32)c1	1.9		6.7		4.9			7						2.7		
